What was measured:
Homo sapiens = species: Homo sapiens; experiment: Selectivity ratio of Ki for human CB1 to Ki for human CB2
Cannabinoid receptor 2 [1] = target: T1, Cannabinoid receptor 2 (Homo sapiens, UniProt P34972); experiment: Inverse agonist activity at human CB2 receptor assessed as stimulation of cAMP accumulation after 20 mins
Cannabinoid receptor 2 [2] = target: T1, Cannabinoid receptor 2; experiment: Displacement of [3H]CP-55940 from human CB2 receptor expressed in CHO cells; type: cell-based
Procedure, shortened: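 CHO cells stably transfected with human CB2 receptor. Values are the mean of at least three independent experiments.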

Cannabinoid receptor 1 = Cannabinoid receptor 1 (Homo sapiens, UniProt P21554); experiment: Displacement of [3H]CP-55940 from human CB1 receptor expressed in CHO cells; type: cell-based
Sequence of Cannabinoid receptor 1 (P21554 whole entry): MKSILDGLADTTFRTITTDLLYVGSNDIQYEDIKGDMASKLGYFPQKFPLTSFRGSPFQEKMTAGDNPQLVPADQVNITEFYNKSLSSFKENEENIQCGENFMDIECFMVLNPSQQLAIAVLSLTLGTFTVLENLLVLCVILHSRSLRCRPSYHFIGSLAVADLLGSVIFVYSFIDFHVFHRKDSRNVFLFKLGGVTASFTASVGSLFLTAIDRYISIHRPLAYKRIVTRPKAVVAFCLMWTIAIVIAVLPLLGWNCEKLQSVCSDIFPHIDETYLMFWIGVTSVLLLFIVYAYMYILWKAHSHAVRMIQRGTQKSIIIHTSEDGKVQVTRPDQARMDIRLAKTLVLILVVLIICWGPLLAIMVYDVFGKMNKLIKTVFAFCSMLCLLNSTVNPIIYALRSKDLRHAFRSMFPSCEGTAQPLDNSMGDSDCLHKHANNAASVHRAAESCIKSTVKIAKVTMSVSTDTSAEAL
Procedure, shortened: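 CHO cells stably transfected with human CB1 receptor. Values are the mean of at least three independent experiments.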

Cannabinoid receptor 2 [3] = target: T1, Cannabinoid receptor 2; experiment: Inverse agonist activity at human CB2 receptor assessed as inhibition of forskolin-stimulated cAMP accumulation after 4 hrs; type: functional
Procedure, shortened: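 Functional human CB2 cAMP accumulation assay with the incubation extended to 4 h. Inverse agonism read out as pEC50. Values are the mean of at least three independent experiments.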

Cannabinoid receptor 2 [4] = target: T1, Cannabinoid receptor 2; experiment: Antagonist activity at human CB2 receptor assessed as inhibition of forskolin-stimulated cAMP accumulation in presence of JWH133; type: functional; conditions: read-out: pA2 (converted)
Procedure, shortened: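 Human CB2 cAMP accumulation assay measuring dose-dependent antagonism of the CB2-selective agonist JWH133, expressed as pA2 ± error. Incubation was 20 min, or 4 h for some compounds. Based on at least three independent experiments.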

T1 sequence (P34972 whole entry): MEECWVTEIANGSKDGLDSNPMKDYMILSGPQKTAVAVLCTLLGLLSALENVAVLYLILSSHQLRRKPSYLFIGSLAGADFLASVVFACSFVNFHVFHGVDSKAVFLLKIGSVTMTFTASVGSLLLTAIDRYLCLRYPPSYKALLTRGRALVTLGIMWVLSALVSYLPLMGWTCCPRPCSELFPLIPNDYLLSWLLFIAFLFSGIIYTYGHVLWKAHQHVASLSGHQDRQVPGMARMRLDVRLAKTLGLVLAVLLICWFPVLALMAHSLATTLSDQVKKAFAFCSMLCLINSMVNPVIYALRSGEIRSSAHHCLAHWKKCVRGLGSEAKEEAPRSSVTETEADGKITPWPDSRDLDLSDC

| SMILES | Ratio (Homo sapiens) | EC50 (Cannabinoid receptor 2 [1]) | Ki (Cannabinoid receptor 2 [2]) | Ki (Cannabinoid receptor 1) | EC50 (Cannabinoid receptor 2 [3]) | Kb (Cannabinoid receptor 2 [4]) |
| --- | --- | --- | --- | --- | --- | --- |
| Cc1nc(C(=O)NC[C@H]2C[C@@H]3C[C@H](C2)C3(C)C)c(C)n1-c1ccccc1 | 200 | 31.6 nM | 20 nM | 3990 nM |  |  |
| CCc1nc(C(=O)NC23CC4CC(CC(C4)C2)C3)cn1-c1ccccc1 | > 79 | 12.6 nM | 12.7 nM | > 1000 nM | 6.31 nM |  |
| CSc1c(C(=O)NC23CC4CC(CC(C4)C2)C3)nc(C)n1-c1ccccc1 | > 1000 | 6.31 nM | 10 nM | > 10000 nM |  |  |
| Cc1nc(C(=O)NC2C3CC4CC(C3)CC2C4)c(C)n1-c1ccccc1 (stereo not drawn) | 218 | 6.31 nM | 13.8 nM | 3010 nM |  |  |
| Cc1nc(C(=O)NC23CC4CC(CC(C4)C2)C3)c(C)n1-c1ccccc1 | 1810 | 0.794 nM | 2.7 nM | 4890 nM | 0.794 nM | 1.58 nM |
| Cc1c(C(=O)NC[C@H]2C[C@@H]3C[C@H](C2)C3(C)C)ncn1-c1ccccc1 | > 57 | 158 nM | 175 nM | > 10000 nM |  |  |
| CCCCCOc1c(OC)ccc2cc(C(=O)NCc3ccc4c(c3)OCO4)c(=O)[nH]c12 |  |  |  | 3920 nM |  |  |
| Cc1nc(C(=O)NC2C3CC4CC(C3)C2C4)c(C)n1-c1ccccc1 (stereo not drawn) | 561 | 7.94 nM | 9.7 nM | 5440 nM |  |  |
| Cc1nc(C(=O)NC23CC4CC(CC(C4)C2)C3)c(C)n1C1CCCCC1 | > 500 | 126 nM | 20 nM | > 10000 nM |  |  |
| CCc1nc(C(=O)NC23CC4CC(CC(C4)C2)C3)c(C)n1-c1ccccc1 | 2600 | 1.58 nM | 1.6 nM | 4150 nM |  | 5.01 nM |
| Cc1nc(C(=O)NCc2ccccc2C(F)(F)F)c(C)n1-c1ccccc1 | 406 | 0.2 nM | 3.5 nM | 1420 nM |  |  |
| Cc1nc(C(=O)NC23CC4CC(CC(C4)C2)C3)c(Br)n1-c1ccccc1 | > 1190 |  | 8.4 nM | > 10000 nM |  |  |
| CCc1c(C(=O)NC23CC4CC(CC(C4)C2)C3)nc(C)n1-c1ccccc1 | > 9710 | 20 nM | 1.03 nM | > 10000 nM | 0.251 nM | 1 nM |
| Cc1nc(C(=O)NC23CC4CC(CC(C4)C2)C3)c(Cl)n1-c1ccccc1 | > 420 | 63.1 nM | 23.8 nM | > 10000 nM |  |  |
| O=C(NC12CC3CC(CC(C3)C1)C2)c1nc(Cl)n(-c2ccccc2)c1Cl | > 20 | 79.4 nM | 50 nM | > 1000 nM |  | 7.94 nM |
| C[C@H](NS(C)(=O)=O)c1ccc(S(=O)(=O)c2ccc(Cl)cc2S(=O)(=O)c2ccccc2F)cc1 | 4420 | 7.94 nM | 0.8 nM | 3540 nM | 5.01 nM | 1 nM |
| CCCCc1c(C(=O)NC23CC4CC(CC(C4)C2)C3)nc(C)n1-c1ccccc1 | > 102 | 5.01 nM | 9.8 nM | 2000 nM |  |  |
